Data as given in ChEMBL document CHEMBL1152867, “Targeting QseC signaling and virulence for antibiotic development” (Science, 2008).
The source made the active and inactive calls. No cut-off for these calls is given here.

Columns and labels:
[1] = target: Beta-1 adrenergic receptor (Homo sapiens) (UniProt P08588); assay: Activation of human beta-1-adrenergic receptor expressed in HEK293 cells assessed as cAMP release at 5 uM; format: functional, cell-based
Summary of the method: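 Live HEK293 cells carried an EPAC-based cAMP BRET reporter and expressed endogenous β2 or exogenous β1 or β3 adrenergic receptors. Cells were exposed to test compound alone at 5 μM. Values are means of triplicates, representative of 3 experiments.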

[2] = target: Beta-1 adrenergic receptor (Homo sapiens) (UniProt P08588); assay: Effect on dobutamine-induced human beta-1-adrenergic receptor activation expressed in HEK293 cells assessed as cAMP release at 5 uM; format: functional, cell-based
Summary of the method: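 HEK293 cells carried an EPAC-based cAMP BRET reporter. The agonist for β1 (exogenous) was 1 nM dobutamine, for β2 (endogenous) 100 nM terbutaline, and for β3 (exogenous) 10 nM BRL37344. Each agonist was given alone or with 5 μM compound. Live-cell cAMP was read as triplicate means, representative of 3 experiments.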

[3] = tested on: Escherichia coli; assay: Inhibition of [3H]norepinephrine binding to Escherichia coli Qsec at 5 pM by liposome-based scintillation counting assay
Summary of the method: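 Liposomes reconstituted with QseC were loaded with tritiated norepinephrine (5 μM) by freeze-thaw in liquid N2 and held 10 min at room temperature, so unbound signal could diffuse out. They were pelleted at 12,000g for 5 min and counted for tritium. Counts were normalized to liposomes loaded with 5 μM tyrosine. Compound was tested at 5 pM and 5 fM.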

[4] = tested on: Escherichia coli; assay: Inhibition of AI3-induced Qsec-dependent virulence gene flhDC expression in Escherichia coli at 5 pM by quantitative real-time PCR; format: functional, organism-based
[5] = tested on: Escherichia coli; assay: Inhibition of epinephrine-induced EspA protein secretion in Escherichia coli 8624 at 5 nM by Western blot; format: functional, organism-based
Summary of the method: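 Secreted proteins in cell-free supernatant were TCA-precipitated and immunoblotted with rabbit polyclonal anti-EspA and anti-EspB, with ECL detection.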

[6] = tested on: Escherichia coli; assay: Bactericidal activity against Escherichia coli 8624 at 1 uM; format: functional, organism-based
[7] = tested on: Escherichia coli; assay: Antibacterial activity against Escherichia coli infected in New Zealand white rabbit assessed as inhibition of bacterial colonization in ileum at 20 mg/kg administered along with bacterial challenge; format: functional, organism-based; parameters: dose 20 mg/kg
[8] = tested on: Escherichia coli; assay: Antibacterial activity against Escherichia coli infected in New Zealand white rabbit assessed as inhibition of bacterial colonization in cecum at 20 mg/kg pretreated before 3 hrs of bacterial challenge; format: functional, organism-based; parameters: dose 20 mg/kg; details: Caecum
[9] = tested on: Salmonella typhimurium; assay: Antibacterial activity against Salmonella Typhimurium SL1344 infected in 129x1/SvJ mouse assessed as survival at 20 mg/kg, po administered 3 hrs pre and 3 hrs post-bacterial challenge measured after 24 hrs; format: functional
Summary of the method: (§1)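 Female 129x1/SvJ mice, 7–9 weeks old, were infected intraperitoneally with 10^8 cfu S. typhimurium SL1344. The test agent was given orally at 20 mg/kg in 5% DMSO/23% PEG400/70% Na bicarbonate pH 9/2% Tween 80, 3 h before and 3 h after infection. Controls were drug alone and infection alone. Groups of 10 mice were used and the experiment was repeated twice. Morbidity and death were recorded daily, and survivors were euthanized at day 12.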

[10] = tested on: Salmonella typhimurium; assay: Antibacterial activity against Salmonella Typhimurium SL1344 infected in 129x1/SvJ mouse assessed as survival at 20 mg/kg, po administered 3 hrs pre and 3 hrs post-bacterial challenge measured after 12 days; format: functional; summary of the method: as §1
[11] = tested on: Salmonella typhimurium; assay: Bacteriostatic activity against Salmonella Typhimurium SL1344 at 1 uM; format: functional, organism-based; details: Salmonella enterica subsp. enterica serovar Typhimurium str. SL1344
[12] = tested on: Salmonella typhimurium; assay: Bacteriostatic activity against Salmonella Typhimurium SL1344 at 1 uM in presence of epinephrine; format: functional, organism-based; details: Salmonella enterica subsp. enterica serovar Typhimurium str. SL1344
[13] = tested on: Salmonella typhimurium; assay: Inhibition of norepinephrine-induced virulence gene sifA expression in Salmonella Typhimurium at 5 pM; format: functional, organism-based; details: Salmonella enterica subsp. enterica serovar Typhimurium
[14] = AUC in CD1 mouse at 20 mg/kg, iv administered as bolus dose; format: ADME, organism-based; parameters: dose 20 mg/kg, route intravenous; details: plasma
Summary of the method: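 Groups of three were bled terminally by cardiac puncture at set times. Plasma was acetonitrile-precipitated with internal standard and quantified by electrospray LC/MS/MS against a plasma standard curve (10-1000 ng/ml). Noncompartmental analysis was used.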

[15] = AUC in CD1 mouse at 20 mg/kg, po; format: ADME, organism-based; parameters: dose 20 mg/kg, route oral; details: plasma
Summary of the method: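 Terminal cardiac bleeds were taken in groups of three at set times. Plasma was acetonitrile-precipitated with internal standard and analysed by LC/MS/MS against a spiked-plasma standard curve. Parameters came from noncompartmental analysis.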

[16] = tested on: Mus musculus; assay: Toxicity in CD1 mouse assessed as change in heart weight at 20 mg/kg, po administered daily once for 5 days measured 3 days after final dose; format: organism-based; parameters: dose 20 mg/kg, route oral; details: in vivo
Summary of the method: (§2)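 Female CD-1 mice (~22 g), three per group, given 20 mg/kg by oral gavage once daily for 5 days. Vehicle-only mice served as controls. Animals were weighed and observed daily. Three days after the last dose they were weighed and sacrificed. Blood was taken for chemistry and complete blood counts, and organs were weighed.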

[17] = tested on: Mus musculus; assay: Toxicity in CD1 mouse assessed as change in kidney weight at 20 mg/kg, po administered daily once for 5 days measured 3 days after final dose; format: organism-based; parameters: dose 20 mg/kg, route oral; details: in vivo, 72 h; summary of the method: as §2
[18] = tested on: Mus musculus; assay: Toxicity in CD1 mouse assessed as change in body weight at 20 mg/kg, po administered daily once for 5 days measured 3 days after final dose; format: organism-based; parameters: dose 20 mg/kg, route oral; details: in vivo, 72 h; summary of the method: as §2
[19] = tested on: Mus musculus; assay: Toxicity in CD1 mouse assessed as triglyceride levels at 20 mg/kg, po administered daily once for 5 days measured 3 days after final dose; format: organism-based; parameters: dose 20 mg/kg, route oral; details: in vivo, 72 h; summary of the method: as §2
[20] = tested on: Mus musculus; assay: Toxicity in CD1 mouse assessed as alanine transferase levels at 20 mg/kg, po administered daily once for 5 days measured 3 days after final dose; format: organism-based; parameters: dose 20 mg/kg, route oral; details: in vivo, 72 h
[21] = tested on: Mus musculus; assay: Toxicity in CD1 mouse assessed as alkaline phosphatase levels at 20 mg/kg, po administered daily once for 5 days measured 3 days after final dose; format: organism-based; parameters: dose 20 mg/kg, route oral; details: in vivo, 72 h
[22] = tested on: Mus musculus; assay: Toxicity in CD1 mouse assessed as glucose levels at 20 mg/kg, po administered daily once for 5 days measured 3 days after final dose; format: organism-based; parameters: dose 20 mg/kg, route oral; details: in vivo, 72 h; summary of the method: as §2
[23] = tested on: Mus musculus; assay: Toxicity in CD1 mouse assessed as phosphate levels at 20 mg/kg, po administered daily once for 5 days measured 3 days after final dose; format: organism-based; parameters: dose 20 mg/kg, route oral; details: in vivo, 72 h; summary of the method: as §2
[24] = tested on: Mus musculus; assay: Toxicity in CD1 mouse assessed as hemoglobin levels at 20 mg/kg, po administered daily once for 5 days measured 3 days after final dose; format: organism-based; parameters: dose 20 mg/kg, route oral; details: in vivo, 72 h; summary of the method: as §2
[25] = tested on: Mus musculus; assay: Toxicity in CD1 mouse assessed as mean corpuscular hemoglobin at 20 mg/kg, po administered daily once for 5 days measured 3 days after final dose; format: organism-based; parameters: dose 20 mg/kg, route oral; details: in vivo, 72 h; summary of the method: as §2
[26] = tested on: Mus musculus; assay: Toxicity in CD1 mouse assessed as platelet count at 20 mg/kg, po administered daily once for 5 days measured 3 days after final dose; format: organism-based; parameters: dose 20 mg/kg, route oral; details: in vivo, 72 h; summary of the method: as §2
[27] = tested on: Mus musculus; assay: Toxicity in C3H HeN mouse at 20 mg/kg, po administered as single dose; format: organism-based; parameters: dose 20 mg/kg, route oral; details: in vivo

Chain of Beta-1 adrenergic receptor (Homo sapiens) (P08588 whole entry, looked up): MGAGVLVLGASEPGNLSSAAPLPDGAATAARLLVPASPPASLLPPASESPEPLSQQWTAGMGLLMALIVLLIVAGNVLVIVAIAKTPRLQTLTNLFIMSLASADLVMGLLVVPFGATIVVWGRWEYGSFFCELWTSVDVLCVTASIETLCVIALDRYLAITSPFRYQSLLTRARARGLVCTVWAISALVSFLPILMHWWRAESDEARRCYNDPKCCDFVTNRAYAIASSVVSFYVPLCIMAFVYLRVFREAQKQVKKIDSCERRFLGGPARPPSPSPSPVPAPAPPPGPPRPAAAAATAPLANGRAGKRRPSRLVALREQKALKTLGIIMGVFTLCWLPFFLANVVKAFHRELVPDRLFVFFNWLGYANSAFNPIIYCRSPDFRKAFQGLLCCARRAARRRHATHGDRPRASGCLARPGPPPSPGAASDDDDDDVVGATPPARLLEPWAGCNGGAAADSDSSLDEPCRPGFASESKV

In the case of O=S(=O)(Nc1ccccc1)c1ccc(NC(=S)Nc2ccccc2)cc1, the Activity [1] is reported as “inactive”, the Activity [2] is reported as “inactive” and the Activity [3] is reported as “Active”. For the same compound, the Activity [4] was “Active”, the Activity [5] was “Active” and the Activity [6] was “inactive”. For the same compound, the Activity [7] was “inactive”, the Activity [8] was “inactive” and the Activity [9] was 80%. For the same compound, the Activity [10] was 20%, the Activity [11] was “inactive” and the Activity [12] was “inactive”. For the same compound, the Activity [13] was “Active”, the AUC [14] was 5010 ng·h/mL and the AUC [15] was 3470 ng·h/mL. For the same compound, the Activity [16] was “Non-toxic”, the Activity [17] was “Non-toxic” and the Activity [18] was “Non-toxic”. It also gave an Activity [19] of 99.3 mg/dL, an Activity [20] of 31.7 U/L and an Activity [21] of 141.3 U/L. It also gave an Activity [22] of 287 mg/dL, an Activity [23] of 11 mg/dL and an Activity [24] of 12 g/dL. The Activity [25] was 16.1 pg, the Activity [26] was 1075 K/uL and the Activity [27] was “Non-toxic”.
